Data set [1] relates to Mus musculus. Put plainly: Percent reduction in blood glucose is evaluated in db/db mice for euglycemic and hypolipidemic activities at a dose of 200 mg/kg.
Data set [2] has as its system Mus musculus. Description: Percent reduction in triglyceride (TG) after 9 days of dosing in db/db is evaluated in mice for euglycemic and hypolipidemic activities at a dose of 200 mg/kg.
Data set [3] has as its system Mus musculus. Put plainly: Percent reduction in blood glucose is evaluated in db/db mice for euglycemic and hypolipidemic activities at a dose of 10 mg/kg.
For data set [4], the system named is Mus musculus. Put plainly: Percent reduction in blood glucose is evaluated in db/db mice for euglycemic and hypolipidemic activities at a dose of 100 mg/kg.
For data set [5], the system named is Mus musculus. Put plainly: Percent reduction in triglyceride (TG) after 9 days of dosing in db/db is evaluated in mice for euglycemic and hypolipidemic activities at a dose of 10 mg/kg.
Data set [6] deals with Mus musculus. Put plainly: Percent reduction in triglyceride (TG) after 9 days of dosing in db/db is evaluated in mice for euglycemic and hypolipidemic activities at a dose of 100 mg/kg.
Data set [7] is described as follows: Pharmacokinetic parameter [area under curve (AUC)] was evaluated at 10 mg/kg (p.o.) in Wistar rats. Type of data set: ADME, organism-based. The arrangement: dose 10 mg/kg, route oral. As to conditions: rat, in vivo, po. In a few lines: (§1)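 Wistar rats (175-200 g), fasted 12 h, water free, fed 3 h post-dose. Single 10 mg/kg oral dose as 0.5% CMC suspension. Orbital sinus blood taken at 0, 0.5, 1, 2, 3, 5, 8, 12 and 24 h. Plasma assayed by reverse-phase C18 HPLC with fluorescence detection. Noncompartmental analysis gave AUC0-∞, Kel, t1/2, Cmax and tmax.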

The nature of data set [8]: Pharmacokinetic parameter [Kel(1/h)] was evaluated at 10 mg/kg (p.o.) in Wistar rats. It counts as ADME, organism-based. Further details: dose 10 mg/kg, route oral. As to conditions: rat, in vivo, po. In a few lines:
as §1

Data set [9] can be described thus: Pharmacokinetic parameter (Cmax) was evaluated at 10 mg/kg (p.o.) in Wistar rats. To be noted: rat, in vivo, po. It counts as ADME, organism-based. The arrangement: dose 10 mg/kg, route oral. In a few lines: as §1
Data set [10] deals with Rattus norvegicus. Put plainly: Tissue level at 10 mg/kg/po in wistar rats in blood. It counts as ADME, organism-based. As to conditions: in vivo. In a few lines: (§2)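 Wistar rats, two per drug, given 10 mg/kg orally and sacrificed at plasma tmax. Blood/plasma drawn just before sacrifice. Tissues perfused with phosphate buffer pH 5.8 and homogenized 1:4 in buffer. Drug measured by HPLC and reported as µg/g wet tissue. Ratios are tissue over plasma.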

In data set [11] the test system is Rattus norvegicus. Description: Tissue level at 10 mg/kg/po in wistar rats in brown fat. It counts as ADME, organism-based. To be noted: in vivo. In a few lines:
as §2

Data set [12] concerns Rattus norvegicus. Description: Tissue level at 10 mg/kg/po in wistar rats in heart. It counts as ADME, organism-based. To be noted: in vivo. In a few lines:
as §2

For data set [13], the system named is Rattus norvegicus. Put plainly: Tissue level at 10 mg/kg/po in wistar rats in plasma. Type of data set: ADME, organism-based. To be noted: in vivo. Put shortly:
as §2

Data set [14] concerns Rattus norvegicus. Description: Tissue level at 10 mg/kg/po in wistar rats in skeletal muscle. To be noted: in vivo. Type of data set: ADME, organism-based. In a few lines: as §2
Data set [15] deals with Rattus norvegicus. Put plainly: Tissue level at 10 mg/kg/po in wistar rats in subcutaneous fat. It counts as ADME, organism-based. As to conditions: in vivo. In a few lines: as §2
A short description of data set [16]: Pharmacokinetic parameter (tmax(h)) was evaluated at 10 mg/kg (p.o.) in Wistar rats. It counts as ADME, organism-based. As to conditions: rat, in vivo, po. Further details: dose 10 mg/kg, route oral. In a few lines:
as §1

A short description of data set [17]: Ratio between level in brown fat to that of the level in plasma. Type of data set: ADME. In a few lines: as §2
Data set [18] is described as follows: Ratio between level in heart to that of the level in plasma. It counts as ADME. In a few lines: as §2
Data set [19] is described as follows: Ratio between level in liver to that of the level in plasma. It counts as ADME, tissue-based. In a few lines:
as §2

The nature of data set [20]: Ratio between level in skeletal muscle to that of the level in plasma. It counts as ADME. Put shortly:
as §2

Data set [21] in a line: Ratio between level in subcutaneous fat to that of the level in plasma. Type of data set: ADME. Put shortly: as §2
Data set [22] concerns Rattus norvegicus. Description: Tissue level at 10 mg/kg/po in wistar rats in liver. Type of data set: ADME, organism-based. As to conditions: in vivo. In a few lines:
as §2

Data set [23] in a line: Pharmacokinetic parameter (half-life) was evaluated at 10 mg/kg (p.o.) in Wistar rats. Type of data set: ADME, organism-based. The arrangement: dose 10 mg/kg, route oral. To be noted: rat, in vivo, po. In a few lines:
as §1

Data set [24] in a line: Ratio between level in blood to that of the level in plasma. Type of data set: ADME. In a few lines: as §2
Data set [25] is described as follows: Pharmacokinetic Parameter [Area under curve (AUC)] was evaluated at 10 mg/kg (p.o.) in Wistar rats. As to conditions: rat, in vivo, po. It counts as ADME, organism-based. Further details: dose 10 mg/kg, route oral. In a few lines: as §1
The nature of data set [26]: Pharmacokinetic Parameter [Kel(1/h)] was evaluated at 10 mg/kg (p.o.) in Wistar rats. It counts as ADME, organism-based. The arrangement: dose 10 mg/kg, route oral. To be noted: rat, in vivo, po. Put shortly:
as §1

Data set [27] in a line: Pharmacokinetic Parameter (Cmax) was evaluated at 10 mg/kg (p.o.) in Wistar rats. Type of data set: ADME, organism-based. Further details: dose 10 mg/kg, route oral. As to conditions: rat, in vivo, po. In a few lines: as §1
Data set [28] is described as follows: Pharmacokinetic Parameter [tmax(h)] was evaluated at 10 mg/kg (p.o.) in Wistar rats. To be noted: rat, in vivo, po. Further details: dose 10 mg/kg, route oral. It counts as ADME, organism-based. In a few lines:
as §1

The nature of data set [29]: Pharmacokinetic Parameter (half-life) was evaluated at 10 mg/kg (p.o.) in Wistar rats. Further details: dose 10 mg/kg, route oral. It counts as ADME, organism-based. To be noted: rat, in vivo, po. In a few lines:
as §1

In data set [30] the test system is Mus musculus. Description: Percent reduction in triglyceride (TG) after 9 days of dosing in db/db is evaluated in mice for euglycemic and hypolipidemic activities.

The AUC is the area under the concentration-time curve, a measure of exposure. The low end stands for low exposure, the high end for high exposure. Usually Cmax stands for the maximum level reached in the sampled fluid or tissue. A word on the Tmax: it is the time from dosing to the highest level. In general, Kp refers to the ratio of the level in a tissue or fluid to that in plasma or blood. Usually half-life stands for the time needed for the level to fall by half in the phase considered. A low value points to fast loss.

Structures are written as SMILES.

With `O=C1NC(=O)C(Cc2ccc(OCCn3ccc4cccnc43)cc2)S1` (stereo unspecified), the Reduction in the data set with Mus musculus [1] is on record as 33%; in the data set with Mus musculus [2], 74%.

Consider `CN(CCOc1ccc(CC2SC(=O)NC2=O)cc1)c1ccccn1` (stereo unspecified) [ROSIGLITAZONE], for which the Reduction came out at 100% with Mus musculus [3]; 71% in the data set with Mus musculus [4]; 67% with Mus musculus [1]; 46% in the data set with Mus musculus [5]; 46% in the data set on Mus musculus [6]; 55% in the data set on Mus musculus [2].

Take `O=C1NC(=O)/C(=C/c2ccc(OCCn3ccnc3)cc2)S1`: the Reduction amounted to 13% in the data set with Mus musculus [1] and 72% with Mus musculus [2].

With `O=C1NC(=O)C(Cc2ccc(OCCN3CCc4ccccc43)cc2)S1` (stereo unspecified), the Reduction in the data set on Mus musculus [1] is reported as 33%; in the data set with Mus musculus [2], 79%.

In data set [7], `O=C1NC(=O)C(Cc2ccc(OCCn3ccc4ccccc43)cc2)S1` (stereo unspecified) displayed an AUC of 129000 ng·h/mL. The k el in data set [8] was 6.94e-05 s⁻¹. This compound showed a Cmax in [9] of 14500 ng/mL. Further, the Concentration was 7240 ng/mL with Rattus norvegicus [10]; 1.23 µg/g in the data set on Rattus norvegicus [11]; 2.45 µg/g with Rattus norvegicus [12]; 11800 ng/mL in the data set with Rattus norvegicus [13]; 0.85 µg/g in the data set on Rattus norvegicus [14]; 1.5 µg/g in the data set on Rattus norvegicus [15]. The Concentration in the data set with Rattus norvegicus [22] came out at 10.01 µg/g. The Tmax in [16] is 3.67 h. In addition, the Kp amounted to 0.1 in data set [17]; 0.21 in data set [18]; 0.85 in data set [19]; 0.07 in [20]; 0.13 in data set [21]. In data set [23], this compound had a half-life of 3.28 h. The blood plasma ratio in data set [24] amounted to 0.62. The Reduction was found to be 74% with Mus musculus [4] and 77% in the data set with Mus musculus [6].

With `O=C1NC(=O)/C(=C/c2ccc(OCCn3c(C(=O)O)cc4ccccc43)cc2)S1`, the Reduction in the data set with Mus musculus [1] stood at 12%; in the data set on Mus musculus [2] it was 0%.

For the compound `O=C1NC(=O)/C(=C/c2ccc(OCCn3ccc4cccnc43)cc2)S1`, the Reduction in the data set on Mus musculus [1] worked out at 36%; with Mus musculus [2] it was 79%.

`O=C1NC(=O)/C(=C/c2ccc(OCCn3ccc4cc(Cl)ccc43)cc2)S1`: the Reduction with Mus musculus [1] came out at 39%; with Mus musculus [2] it was 11%.

As for `Cc1c(C)c2c(c(C)c1O)CCC(C)(COc1ccc(CC3SC(=O)NC3=O)cc1)O2` (stereo unspecified) [TROGLITAZONE], the Reduction in the data set on Mus musculus [3] is given as 41%.

The compound `CN(CCOc1ccc(CC2SC(=O)NC2=O)cc1)c1ccccn1.O=C(O)/C=C\C(=O)O` (stereo unspecified) [ROSIGLITAZONE MALEATE] showed an AUC in [25] of 59200 ng·h/mL. Also, in [26], the k el was 0.0002 s⁻¹. In data set [27], this compound had a Cmax of 29400 ng/mL. In addition, the Concentration was determined as 13800 ng/mL in the data set on Rattus norvegicus [10]; 2.1 µg/g with Rattus norvegicus [11]; 1.63 µg/g in the data set with Rattus norvegicus [12]; 27200 ng/mL in the data set on Rattus norvegicus [13]; 0.87 µg/g with Rattus norvegicus [14]; 14.32 µg/g with Rattus norvegicus [15]. For the same compound, the Concentration in the data set on Rattus norvegicus [22] was found to be 10.9 µg/g. Also, the Tmax in [28] is 0.5 h. The half-life in [29] was 1.02 h. Besides, the Kp in data set [17] came out at 0.08; in data set [18] it was 0.06; in data set [19], 0.4; in data set [20] it was 0.03; in data set [21] it was 0.53. Further, in [24], the blood plasma ratio came out at 0.51. The Reduction in the data set on Mus musculus [3] is 55%; with Mus musculus [30], 37%.

In the case of `O=C1NC(=O)/C(=C/c2ccc(OCCn3cnc4ccccc43)cc2)S1`, the values for the Reduction in the data set with Mus musculus [1] and in the data set with Mus musculus [2] were 33% and 76%, respectively.

`O=C1NC(=O)/C(=C/c2ccc(OCCN3CCc4ccccc43)cc2)S1`: the Reduction is 61% in the data set on Mus musculus [1] and 83% in the data set with Mus musculus [2].

Regarding `Cc1cc2ccccc2n1CCOc1ccc(/C=C2\SC(=O)NC2=O)cc1`, the results for the Reduction in the data set on Mus musculus [1] and in the data set on Mus musculus [2] were 16% and 41%, respectively.

As to `O=C1NC(=O)C(Cc2ccc(OCCn3c4ccccc4c4ccccc43)cc2)S1` (stereo unspecified), the Reduction in the data set with Mus musculus [4] came out at 0%; with Mus musculus [6] it was 21%.

Turning to `CCOC(=O)c1cc2ccccc2n1CCOc1ccc(/C=C2\SC(=O)NC2=O)cc1`, the values for the Reduction in the data set on Mus musculus [1] and in the data set on Mus musculus [2] were 0% and 13%, respectively.

With `Cc1c(C)n(CCOc2ccc(/C=C3\SC(=O)NC3=O)cc2)c2ccccc12`, the Reduction in the data set on Mus musculus [1] was found to be 40%; with Mus musculus [2], 2%.

As for `O=C1NC(=O)/C(=C/c2ccc(OCCn3ccc4ccccc43)cc2)S1`, the Reduction with Mus musculus [1] was determined as 33%; with Mus musculus [30] it was 37%.

In the case of `COC(=O)C(N)Cc1cn(CCOc2ccc(/C=C3\SC(=O)NC3=O)cc2)c2ccccc12` (stereo unspecified), the figures for the Reduction with Mus musculus [4] and in the data set with Mus musculus [6] were 27% and 64%, respectively.

Take `O=C1NC(=O)/C(=C\c2ccc(OCCn3c4ccccc4c4ccccc43)cc2)S1`: the Reduction came to 0% in the data set on Mus musculus [4] and 44% in the data set with Mus musculus [6].

As to `CN(CCOc1ccc(/C=C2\SC(=O)NC2=O)cc1)c1ccccn1`, the Reduction is on record as 56% in the data set on Mus musculus [3], 56% in the data set on Mus musculus [4], 32% in the data set on Mus musculus [5] and 32% in the data set on Mus musculus [6].

The record behind these values is ChEMBL document CHEMBL1131213, “Novel euglycemic and hypolipidemic agents. 1” (J Med Chem, 1998).
